Converted amounts (≈) assume the structure as drawn.
Columns and labels:
[1] = test system: Plasmodium falciparum; experiment: Antimalarial activity against chloroquine-resistant Plasmodium falciparum K1; type: functional, organism-based
Outline: (§1)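 IC50 (ng/mL) against P. falciparum blood stages, K1 (chloroquine-resistant) and NF54 (chloroquine-sensitive), reported as the mean of n = 2-3 determinations; individual measurements generally within 50% of each other.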

[2] = test system: Plasmodium falciparum; experiment: Antimalarial activity against chloroquine-sensitive Plasmodium falciparum NF54; type: functional, organism-based; outline: as §1
[3] = test system: Plasmodium berghei; experiment: Antimalarial activity as reduced parasitaemia against Plasmodium berghei infected NMRI mice (Mus musculus) at 100 mg/kg peroral dose 3 days post-infection; type: functional; design: scale not given: the % may be the effect or the level left; conditions: route oral
Outline: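 Groups of three NMRI mice infected with P. berghei were dosed orally 1 day after infection with 100 mg/kg, dissolved or suspended in 3% ethanol/7% Tween-80 vehicle. Percent reduction in parasitemia was read on day 3 post-infection against an untreated control group; individual measurements generally within 10%.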

[4] = test system: Plasmodium falciparum; experiment: Antimalarial activity against Plasmodium falciparum; type: functional, organism-based
Outline: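 In vitro assay against chloroquine-resistant K1 and chloroquine-sensitive NF54 strains of P. falciparum. IC50 is reported in ng/mL as the mean of 2-3 determinations per strain, and individual measurements generally differed by less than 50%.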

Row | SMILES | IC50 [1] [µg/mL] | IC50 [2] [µg/mL] | Activity [3] [%] | IC50 [4] [µg/mL]
1 | CC1(CCC(=O)O)CC2(CCCCC2)OO1 (stereo not drawn) | > 1 | > 1 | 0 | –
2 | CCCC1(CCC)CC2(OO1)C1CC3CC(C1)CC2C3 (stereo not drawn) | 0.12 (≈ 0.431 µM) | 0.12 (≈ 0.431 µM) | 6 | –
3 | CCOC(=O)CCC1(C)CC2(CCCCC2)OO1 (stereo not drawn) | 0.048 (≈ 0.187 µM) | 0.081 (≈ 0.316 µM) | 18 | –
4 | c1ccc(C2CCC3(CC2)CC2(OO3)C3CC4CC(C3)CC2C4)cc1 (stereo not drawn) | > 1 | > 1 | 0 | –
5 | OC1(CC2(O)C3CC4CC(C3)CC2C4)CCCCC1 (stereo not drawn) | – | – | – | > 1
6 | C1CCC2(CC1)CC1(CCCCC1)OO2 | 0.041 (≈ 0.195 µM) | 0.11 (≈ 0.523 µM) | 0 | –
7 | CCCC1(CCC)CC2(CCCCC2)OO1 | 0.23 (≈ 1.02 µM) | 0.36 (≈ 1.59 µM) | 0 | –
8 | CC(C)(C)C1CCC2(CC1)CC1(CCCC1)OO2 (stereo not drawn) | 0.13 (≈ 0.515 µM) | 0.18 (≈ 0.713 µM) | 45 | –
9 | c1ccc(C2CC3(CCCCC3)OO2)cc1 (stereo not drawn) | 0.44 (≈ 2.02 µM) | 0.66 (≈ 3.02 µM) | 0 | –
10 | C1CCC2(CC1)CC1(OO2)C2CC3CC(C2)CC1C3 (stereo not drawn) | 0.77 (≈ 2.93 µM) | 0.66 (≈ 2.52 µM) | 0 | –
11 | CC1(CCCO)CC2(CCCCC2)OO1 (stereo not drawn) | 0.05 (≈ 0.233 µM) | 0.08 (≈ 0.373 µM) | 0 | –
12 | c1ccc(C2CCC3(CC2)CC2(CCCCC2)OO3)cc1 (stereo not drawn) | 0.041 (≈ 0.143 µM) | 0.093 (≈ 0.325 µM) | 84 | –
13 | CC(C)(C)C1CCC2(CC1)CC1(CCCCC1)OO2 (stereo not drawn) | 0.063 (≈ 0.236 µM) | 0.12 (≈ 0.45 µM) | 30 | –
14 | c1ccc(C2CCC3(CC2)CC2(CCCC2)OO3)cc1 (stereo not drawn) | 0.038 (≈ 0.14 µM) | 0.083 (≈ 0.305 µM) | 49 | –
15 | C1CCC2(CC1)CC1(CCCC1)OO2 | 0.041 (≈ 0.209 µM) | 0.062 (≈ 0.316 µM) | 0 | –
